Columns and labels:
Format in all cases: functional
DU-145 = assay: Cytotoxicity against human DU145 cells after 48 hrs by sulforhodamine B assay; details: DU-145, 48 h
SNB-19 = assay: Cytotoxicity against human SNB19 cells after 48 hrs by sulforhodamine B assay; details: SNB-19, 48 h
NCI-H522 = assay: Cytotoxicity against human NCI-H522 cells after 48 hrs by sulforhodamine B assay; details: NCI-H522, 48 h
NCI-H460 [1] = assay: Cytotoxicity against human NCI-H460 cells assessed as cell death in serum free medium at 500 nM after 12 hrs by Hoechst 33342/propidium iodide staining based fluorescence microscopy
In short: (§1)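 NCI-H460 human lung cancer cells exposed 12 h to 10 nM–10 μM drug, including a 50 nM single-concentration test. Nuclei were stained with Hoechst 33342 and necrotic cells with propidium iodide. Apoptotic cells were scored by condensed or fragmented blue nuclei and necrotic cells by red PI staining. Total cell death (apoptosis plus necrosis) was recorded; N = 6.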

SK-MEL-28 = assay: Cytotoxicity against human SK-MEL-28 cells after 48 hrs by sulforhodamine B assay; details: SK-MEL-28, 48 h
MOLT-4 = assay: Cytotoxicity against human MOLT4 cells after 48 hrs by sulforhodamine B assay; details: MOLT-4, 48 h
MDA-MB-435 = assay: Cytotoxicity against human MDA-MB-435 breast cancer cells after 48 hrs by sulforhodamine B assay; details: MDA-MB-435, 48 h
NCI/ADR-RES = assay: Cytotoxicity against human NCI/ADR-RES cells after 48 hrs by sulforhodamine B assay
NCI-H226 = assay: Cytotoxicity against human NCI-H226 cells after 48 hrs by sulforhodamine B assay; details: NCI-H226, 48 h
SN12C = assay: Cytotoxicity against human SN12C cells after 48 hrs by sulforhodamine B assay
NCI-H322M = assay: Cytotoxicity against human NCI-H322M cells after 48 hrs by sulforhodamine B assay
SF-268 = assay: Cytotoxicity against human SF268 cells after 48 hrs by sulforhodamine B assay; details: SF-268, 48 h
SK-MEL-5 = assay: Cytotoxicity against human SK-MEL-5 cells after 48 hrs by sulforhodamine B assay; details: SK-MEL-5, 48 h
HT-29 = assay: Cytotoxicity against human HT-29 cells after 48 hrs by sulforhodamine B assay; details: HT-29, 48 h
U-251 = assay: Cytotoxicity against human U251 cells after 48 hrs by sulforhodamine B assay; details: U-251, 48 h
NCI-H460 [2] = assay: Cytotoxicity against human NCI-H460 cells assessed as cell death in serum free medium at 1000 nM after 12 hrs by Hoechst 33342/propidium iodide staining based fluorescence microscopy; in short: as §1
OVCAR-8 = assay: Cytotoxicity against human OVCAR8 cells after 48 hrs by sulforhodamine B assay; details: OVCAR-8, 48 h
HCT-15 = assay: Cytotoxicity against human HCT15 cells after 48 hrs by sulforhodamine B assay; details: HCT-15, 48 h
NCI-H460 [3] = assay: Cytotoxicity against human NCI-H460 cells assessed as cell death in serum free medium at 50 nM after 12 hrs by Hoechst 33342/propidium iodide staining based fluorescence microscopy; in short: as §1
RXF 393 = assay: Cytotoxicity against human RXF393 cells after 48 hrs by sulforhodamine B assay; details: RXF 393, 48 h
HCT-116 = assay: Cytotoxicity against human HCT116 cells after 48 hrs by sulforhodamine B assay; details: HCT-116, 48 h
NCI-H460 [4] = assay: Cytotoxicity against human NCI-H460 cells assessed as cell death in serum free medium at 75 nM after 12 hrs by Hoechst 33342/propidium iodide staining based fluorescence microscopy; in short: as §1
IGROV-1 = assay: Cytotoxicity against human IGROV1 cells after 48 hrs by sulforhodamine B assay; details: IGROV-1, 48 h
SK-MEL-2 = assay: Cytotoxicity against human SK-MEL-2 cells after 48 hrs by sulforhodamine B assay; details: SK-MEL-2, 48 h
UACC-257 = assay: Cytotoxicity against human UACC257 cells after 48 hrs by sulforhodamine B assay; details: UACC-257, 48 h
SK-OV-3 = assay: Cytotoxicity against human SKOV3 cells after 48 hrs by sulforhodamine B assay; details: SK-OV-3, 48 h
Malme-3M = assay: Cytotoxicity against human MALME-3M cells after 48 hrs by sulforhodamine B assay
TK-10 = assay: Cytotoxicity against human TK10 cells after 48 hrs by sulforhodamine B assay; details: TK-10, 48 h
NCI-H460 [5] = assay: Cytotoxicity against human NCI-H460 cells assessed as cell death in serum free medium at 10 nM after 12 hrs by Hoechst 33342/propidium iodide staining based fluorescence microscopy; in short: as §1
NCI-H460 [6] = assay: Cytotoxicity against human NCI-H460 cells assessed as cell death in serum free medium at 250 nM after 12 hrs by Hoechst 33342/propidium iodide staining based fluorescence microscopy; in short: as §1
HOP-92 = assay: Cytotoxicity against human HOP92 cells after 48 hrs by sulforhodamine B assay; details: HOP-92, 48 h
RPMI-8226 = assay: Cytotoxicity against human RPMI8226 cells after 48 hrs by sulforhodamine B assay; details: RPMI-8226, 48 h
MDA-MB-231 = assay: Cytotoxicity against human MDA-MB-231 cells after 48 hrs by sulforhodamine B assay; details: MDA-MB-231, 48 h
NCI-H460 [7] = assay: Cytotoxicity against human NCI-H460 cells after 48 hrs by sulforhodamine B assay; details: NCI-H460, 48 h
CCRF-CEM = assay: Cytotoxicity against human CCRF-CEM cells after 48 hrs by sulforhodamine B assay
K562 = assay: Cytotoxicity against human K562 cells after 48 hrs by sulforhodamine B assay; details: K562, 48 h
786-0 = assay: Cytotoxicity against human 786-0 cells after 48 hrs by sulforhodamine B assay; details: 786-0, 48 h
SW-620 = assay: Cytotoxicity against human SW620 cells after 48 hrs by sulforhodamine B assay; details: SW-620, 48 h
COLO 205 = assay: Cytotoxicity against human COLO205 cells after 48 hrs by sulforhodamine B assay; details: COLO 205, 48 h
OVCAR-4 = assay: Cytotoxicity against human OVCAR4 cells after 48 hrs by sulforhodamine B assay; details: OVCAR-4, 48 h
HCC 2998 = assay: Cytotoxicity against human HCC2998 cells after 48 hrs by sulforhodamine B assay; details: HCC 2998, 48 h

CC(C)C[C@@H]1O[C@@H](O[C@H]2CC[C@@]3(C)[C@H](CC[C@@H]4[C@@H]3CC[C@]3(C)[C@@H](C5=CC(=O)OC5)CC[C@]43O)C2)CC[C@H]1O
GI50 (DU-145): 16.6 nM
GI50 (SNB-19): 58.9 nM
GI50 (NCI-H522): 23.6 nM
Activity (NCI-H460 [1]): 62.18%
GI50 (SK-MEL-28): 133 nM
GI50 (MOLT-4): 13.1 nM
GI50 (MDA-MB-435): 149 nM
GI50 (NCI/ADR-RES): 26.9 nM
GI50 (NCI-H226): 95.9 nM
GI50 (SN12C): 23.7 nM
GI50 (NCI-H322M): 42.5 nM
GI50 (SF-268): 26.3 nM
GI50 (SK-MEL-5): 27.7 nM
GI50 (HT-29): 31.5 nM
GI50 (U-251): 39.7 nM
Activity (NCI-H460 [2]): 94.8%
GI50 (OVCAR-8): 29.6 nM
GI50 (HCT-15): 40.3 nM
Activity (NCI-H460 [3]): 13.06%
GI50 (RXF 393): 18.6 nM
GI50 (HCT-116): 26.1 nM
Activity (NCI-H460 [4]): 15%
GI50 (IGROV-1): 29.9 nM
GI50 (SK-MEL-2): 115 nM
GI50 (UACC-257): 31.3 nM
GI50 (SK-OV-3): 43.1 nM
GI50 (Malme-3M): 25.7 nM
GI50 (TK-10): 28.6 nM
Activity (NCI-H460 [5]): 10.03%
Activity (NCI-H460 [6]): 21.86%
GI50 (HOP-92): 74.2 nM
GI50 (RPMI-8226): 35.6 nM
GI50 (MDA-MB-231): 225 nM
GI50 (NCI-H460 [7]): 20.9 nM
GI50 (CCRF-CEM): 28.5 nM
GI50 (K562): 26.9 nM
GI50 (786-0): 23.3 nM
GI50 (SW-620): 32 nM
GI50 (COLO 205): 170 nM
GI50 (OVCAR-4): 85.5 nM
GI50 (HCC 2998): 204 nM

CC(C)[C@@H]1O[C@@H](O[C@H]2CC[C@@]3(C)[C@H](CC[C@@H]4[C@@H]3CC[C@]3(C)[C@@H](C5=CC(=O)OC5)CC[C@]43O)C2)CC[C@H]1O
GI50 (DU-145): 19.5 nM
GI50 (SNB-19): 185 nM
GI50 (NCI-H522): 26 nM
Activity (NCI-H460 [1]): 50.85%
GI50 (SK-MEL-28): 252 nM
GI50 (MOLT-4): 16.9 nM
GI50 (MDA-MB-435): 150 nM
GI50 (NCI/ADR-RES): 31.5 nM
GI50 (NCI-H226): 119 nM
GI50 (SN12C): 23.7 nM
GI50 (NCI-H322M): 77.4 nM
GI50 (SF-268): 26.3 nM
GI50 (SK-MEL-5): 22.6 nM
GI50 (HT-29): 41.9 nM
GI50 (U-251): 82.9 nM
Activity (NCI-H460 [2]): 90.66%
GI50 (OVCAR-8): 56.2 nM
GI50 (HCT-15): 62.2 nM
Activity (NCI-H460 [3]): 14.48%
GI50 (RXF 393): 14 nM
GI50 (HCT-116): 21.5 nM
Activity (NCI-H460 [4]): 16.05%
GI50 (IGROV-1): 54.2 nM
GI50 (SK-MEL-2): 170 nM
GI50 (UACC-257): 122 nM
GI50 (SK-OV-3): 118 nM
GI50 (Malme-3M): 63.6 nM
GI50 (TK-10): 53.8 nM
Activity (NCI-H460 [5]): 9.96%
Activity (NCI-H460 [6]): 22.73%
GI50 (HOP-92): 79.8 nM
GI50 (RPMI-8226): 78.4 nM
GI50 (MDA-MB-231): 259 nM
GI50 (NCI-H460 [7]): 21.7 nM
GI50 (CCRF-CEM): 33.1 nM
GI50 (K562): 47 nM
GI50 (786-0): 26.8 nM
GI50 (SW-620): 42.8 nM
GI50 (COLO 205): 207 nM
GI50 (OVCAR-4): 123 nM
GI50 (HCC 2998): 243 nM

Source: ChEMBL document CHEMBL1817593, “C5'-Alkyl Substitution Effects on Digitoxigenin α-l-Glycoside Cancer Cytotoxicity” (ACS Med Chem Lett, 2011)
